Assay results reported in ChEMBL document CHEMBL1148105, “Bioactive metabolites from a marine-derived strain of the fungus Emericella variecolor” (2002).
Activity calls are given as the source filed them. The calls are words filed in the database; no cut-off is given here.

How the values were obtained:
[1] = system: OVCAR-5; assay: Growth inhibition of human OVCAR5 cells; assay type: functional
Method in brief: (§1)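 Tested in the NCI 60-cell-line screen using the standard NCI protocol, with concentrations up to 10^-4 M. Growth inhibition is reported as GI50 (M), taken from the NCI mean graphs.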

[2] = system: HOP-92; assay: Growth inhibition of human HOP92 cells; assay type: functional; method in brief: as §1
[3] = system: SF-268; assay: Growth inhibition of human SF268 cells; assay type: functional
Method in brief: (§2)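 Run in the NCI 60-cell-line screen under the standard NCI protocol. Cells were tested at concentrations up to 10^-4 M. Potency was expressed as GI50 (M), taken from the NCI mean-graph data.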

[4] = system: K562; assay: Growth inhibition of human K562 cells; assay type: functional; method in brief: as §1
[5] = system: HOP-62; assay: Growth inhibition of human HOP62 cells; assay type: functional; method in brief: as §1
[6] = Growth inhibition of human Hs 578T cells; assay type: functional; method in brief: as §1
[7] = system: UACC-62; assay: Growth inhibition of human UACC62 cells; assay type: functional; method in brief: as §2
[8] = system: NCI-H522; assay: Growth inhibition of human NCI-H522 cells; assay type: functional; method in brief: as §1
[9] = system: BT-549; assay: Growth inhibition of human BT549 cells; assay type: functional; method in brief: as §1
[10] = system: Candida albicans; assay: Antimicrobial activity against Candida albicans at 100 ug/ml; assay type: functional, organism-based
[11] = system: SN12C; assay: Growth inhibition of human SN12C cells; assay type: functional; method in brief: as §2
[12] = system: KM12; assay: Growth inhibition of human KM12 cells; assay type: functional; method in brief: as §1
[13] = system: M14; assay: Growth inhibition of human M14 cells; assay type: functional; method in brief: as §1
[14] = system: CAKI-1; assay: Growth inhibition of human Caki1 cells; assay type: functional; method in brief: as §1
[15] = system: COLO 205; assay: Growth inhibition of human COLO205 cells; assay type: functional; method in brief: as §1
[16] = system: SK-MEL-28; assay: Growth inhibition of human SK-MEL-28 cells; assay type: functional; method in brief: as §2
[17] = system: MDA-N; assay: Growth inhibition of human MDA-N cells; assay type: functional; method in brief: as §1
[18] = system: HT-29; assay: Growth inhibition of human HT-29 cells; assay type: functional
[19] = system: HCT-116; assay: Growth inhibition of human HCT116 cells; assay type: functional; method in brief: as §1
[20] = system: IGROV-1; assay: Growth inhibition of human IGROV1 cells; assay type: functional; method in brief: as §1
[21] = system: A498; assay: Growth inhibition of human A498 cells; assay type: functional; method in brief: as §1
[22] = system: Staphylococcus aureus; assay: Antimicrobial activity against Staphylococcus aureus at 100 ug/ml; assay type: functional, organism-based
[23] = system: Escherichia coli; assay: Antimicrobial activity against Escherichia coli at 100 ug/ml; assay type: functional, organism-based
[24] = system: NCI-H23; assay: Growth inhibition of human NCI-H23 cells; assay type: functional; method in brief: as §1
[25] = system: SR; assay: Growth inhibition of human SR cells; assay type: functional; method in brief: as §2
[26] = system: 786-0; assay: Growth inhibition of human 786-0 cells; assay type: functional; method in brief: as §1
[27] = system: SF-295; assay: Growth inhibition of human SF295 cells; assay type: functional; method in brief: as §2
[28] = system: UACC-257; assay: Growth inhibition of human UACC257 cells; assay type: functional; method in brief: as §2
[29] = system: HCT-15; assay: Growth inhibition of human HCT15 cells; assay type: functional; method in brief: as §1
[30] = system: SNB-75; assay: Growth inhibition of human SNB75 cells; assay type: functional; method in brief: as §2
[31] = system: CCRF-CEM; assay: Growth inhibition of human CCRF-CEM cells; assay type: functional; method in brief: as §1
[32] = system: DU-145; assay: Growth inhibition of human DU145 cells; assay type: functional; method in brief: as §1
[33] = system: T47D; assay: Growth inhibition of human T47D cells; assay type: functional; method in brief: as §2
[34] = read-out: pLC50 (the source's name) (converted)

COc1cccc(/C=C/[C@H]2O[C@@H](C)[C@H](O)[C@@H]2O)c1CO [VARITRIOL]
CC50 [1, 34]: > 100 µM
TGI ([1]; read-out: pTGI): > 100 µM
GI50 [2]: > 100 µM
CC50 [2, 34]: > 100 µM
TGI ([2]; read-out: pTGI): > 100 µM
GI50 [3]: > 100 µM
CC50 [3, 34]: > 100 µM
TGI ([3]; read-out: pTGI): > 100 µM
GI50 [4]: > 100 µM
CC50 [4, 34]: > 100 µM
TGI ([4]; read-out: pTGI): > 100 µM
GI50 [5]: > 100 µM
CC50 [5, 34]: > 100 µM
TGI ([5]; read-out: pTGI): > 100 µM
GI50 [6]: > 100 µM
CC50 [6, 34]: > 100 µM
TGI ([6]; read-out: pTGI): > 100 µM
GI50 [7]: > 100 µM
CC50 [7, 34]: > 100 µM
TGI ([7]; read-out: pTGI): > 100 µM
GI50 [8]: > 100 µM
CC50 [8, 34]: > 100 µM
TGI ([8]; read-out: pTGI): > 100 µM
GI50 [9]: > 100 µM
CC50 [9, 34]: > 100 µM
TGI ([9]; read-out: pTGI): > 100 µM
Activity [10]: inactive
GI50 [11]: > 100 µM
CC50 [11, 34]: > 100 µM
TGI ([11]; read-out: pTGI): > 100 µM
GI50 [12]: > 100 µM
CC50 [12, 34]: > 100 µM
TGI ([12]; read-out: pTGI): > 100 µM
GI50 [13]: > 100 µM
CC50 [13, 34]: > 100 µM
TGI ([13]; read-out: pTGI): > 100 µM
GI50 [14]: > 100 µM
CC50 [14, 34]: > 100 µM
TGI ([14]; read-out: pTGI): > 100 µM
GI50 [15]: 95.5 µM
CC50 [15, 34]: > 100 µM
TGI ([15]; read-out: pTGI): > 100 µM
GI50 [16]: > 100 µM
CC50 [16, 34]: > 100 µM
TGI ([16]; read-out: pTGI): > 100 µM
GI50 [17]: > 100 µM
CC50 [17, 34]: > 100 µM
TGI ([17]; read-out: pTGI): > 100 µM
GI50 [18]: > 100 µM
CC50 [18, 34]: > 100 µM
TGI ([18]; read-out: pTGI): > 100 µM
GI50 [19]: > 100 µM
CC50 [19, 34]: > 100 µM
TGI ([19]; read-out: pTGI): > 100 µM
GI50 [20]: > 100 µM
CC50 [20, 34]: > 100 µM
TGI ([20]; read-out: pTGI): > 100 µM
GI50 [21]: > 100 µM
CC50 [21, 34]: > 100 µM
TGI ([21]; read-out: pTGI): > 100 µM
Activity [22]: inactive
Activity [23]: inactive
GI50 [24]: > 100 µM
CC50 [24, 34]: > 100 µM
TGI ([24]; read-out: pTGI): > 100 µM
GI50 [25]: > 100 µM
CC50 [25, 34]: > 100 µM
TGI ([25]; read-out: pTGI): > 100 µM
GI50 [26]: > 100 µM
CC50 [26, 34]: > 100 µM
TGI ([26]; read-out: pTGI): > 100 µM
GI50 [27]: > 100 µM
CC50 [27, 34]: > 100 µM
TGI ([27]; read-out: pTGI): > 100 µM
GI50 [28]: > 100 µM
CC50 [28, 34]: > 100 µM
TGI ([28]; read-out: pTGI): > 100 µM
GI50 [29]: > 100 µM
CC50 [29, 34]: > 100 µM
TGI ([29]; read-out: pTGI): > 100 µM
GI50 [30]: 0.245 µM
CC50 [30, 34]: > 100 µM
TGI ([30]; read-out: pTGI (converted)): 1.02 µM
GI50 [31]: 25.7 µM
CC50 [31, 34]: > 100 µM
TGI ([31]; read-out: pTGI (converted)): 70.8 µM
GI50 [32]: 1.1 µM
CC50 [32, 34]: > 100 µM
TGI ([32]; read-out: pTGI (converted)): 2.4 µM
GI50 [33]: 0.209 µM
CC50 [33, 34]: > 100 µM
TGI ([33]; read-out: pTGI (converted)): 1.05 µM
